Experimental data from ChEMBL document CHEMBL1148339, “Synthesis, structure-activity relationships, and drug resistance of beta-d-3'-fluoro-2',3'-unsaturated nucleosides as anti-HIV Agents” (J Med Chem, 2004).

Biological target: T1, Adenosine deaminase (Bos taurus) (UniProt P56658)
T1 sequence (whole entry): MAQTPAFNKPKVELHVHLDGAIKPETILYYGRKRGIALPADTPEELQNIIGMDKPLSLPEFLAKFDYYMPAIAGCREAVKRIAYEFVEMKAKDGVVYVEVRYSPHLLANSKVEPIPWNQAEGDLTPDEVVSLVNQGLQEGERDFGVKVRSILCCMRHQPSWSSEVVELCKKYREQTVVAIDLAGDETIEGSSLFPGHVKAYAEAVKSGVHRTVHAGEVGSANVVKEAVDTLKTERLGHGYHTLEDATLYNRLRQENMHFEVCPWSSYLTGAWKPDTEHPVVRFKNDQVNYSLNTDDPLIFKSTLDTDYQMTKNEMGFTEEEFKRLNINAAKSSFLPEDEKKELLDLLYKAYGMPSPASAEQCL
Test: Kcat/KM of compound against adenosine deaminase (ADA) was determined
Outline: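 Deamination by calf intestinal mucosa adenosine deaminase (0.15 units, MW 33 000, in 2 mL) in phosphate buffer pH 7.4 at 25 °C, substrate 15–100 μM, monitored by UV at 265 nm. Initial rates from graphical fitting of concentration vs time; Vmax and KM from Lineweaver–Burk plot, kcat calculated from enzyme amount.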

Nc1ncnc2c1ncn2[C@@H]1O[C@H](CO)[C@@H](O)[C@H]1O
k cat/Km: 3.1e+06 M⁻¹ s⁻¹
